Assay results published in ChEMBL document CHEMBL1132964, “Selective ET(A) antagonists. 5. Discovery and structure-activity relationships of phenoxyphenylacetic acid derivatives” (J Med Chem, 2000).
Converted amounts (≈) assume the structure as drawn. “And” between values parts separate entries of the source, which are not always exact repeats. Identical values can stand only once. The source made the active and inactive calls. The rule behind the calls is not given here.

Assays:
Endothelin-1 receptor = molecular target: T1, Endothelin-1 receptor (Rattus norvegicus, UniProt P26684); test: In vitro ability to antagonise the binding of [125I]ET1 to the rat aortic A10 cell membrane endothelin A receptor.; format: cell membranes
T1 sequence (P26684 whole entry): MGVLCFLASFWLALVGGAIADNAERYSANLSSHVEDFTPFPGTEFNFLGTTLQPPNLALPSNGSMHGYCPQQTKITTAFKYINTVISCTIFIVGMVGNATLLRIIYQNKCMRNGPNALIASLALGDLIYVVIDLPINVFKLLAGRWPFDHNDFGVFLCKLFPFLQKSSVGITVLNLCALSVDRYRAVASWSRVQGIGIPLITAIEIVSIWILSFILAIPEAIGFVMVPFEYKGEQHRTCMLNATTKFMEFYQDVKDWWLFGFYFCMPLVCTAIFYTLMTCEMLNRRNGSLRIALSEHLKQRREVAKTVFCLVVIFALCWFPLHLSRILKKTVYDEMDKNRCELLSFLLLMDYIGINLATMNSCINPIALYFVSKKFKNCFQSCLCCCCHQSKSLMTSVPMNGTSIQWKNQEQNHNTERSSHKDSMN

Rattus norvegicus = organism: Rattus norvegicus; test: Tested for inhibition of ET-1 induced contraction against isolated Rat aortic rings denuded of the endothelium.; format: functional, Aorta
How it was run: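 Endothelium-denuded rat aortic rings contracted by ET-1. Tested compound at increasing concentrations, with ET-1 dose-response curves run in its presence. Antagonism expressed as pKb from the rightward shift of the ET-1 curve. Determinations in duplicate, with 95% confidence limits.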

[1] = tested on: Endothelin receptor type A (Rattus norvegicus); test: Inhibition of Endothelin A receptor in pithed rats 3 hour after oral administration at 75 umol/kg
[2] = tested on: Endothelin receptor type A (Rattus norvegicus); test: Activity against Endothelin A receptor in pithed rats after intravenous administration at 25 umol/kg
[3] = tested on: Endothelin receptor type A (Rattus norvegicus); test: Inhibition of Endothelin A receptor in pithed rats 1.5 hour after oral administration at 75 uM/kg
[4] = Tested for Tmax in male Sprague-Dawley rats dosed at 10 mg/kg orally; format: ADME, organism-based; set-up: dose 10 mg/kg, route oral; settings: rat, in vivo, po
How it was run: (§1)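 Single 10 mg/kg oral dose to male Sprague-Dawley rats or male Beagle dogs. Plasma Cpmax (µg/mL), Tmax (h), t1/2 (h) and bioavailability (%) derived from the plasma profile.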

[5] = Maximal plasma concentration in male Sprague-Dawley rats at 10 mg/kg oral dose; format: ADME, organism-based; set-up: dose 10 mg/kg, route oral; settings: rat; how it was run: as §1
[6] = Tested for half life in male Sprague-Dawley rats dosed at 10 mg/kg orally; format: ADME, organism-based; set-up: dose 10 mg/kg, route oral; settings: rat, in vivo, po; how it was run: as §1
[7] = Oral bioavailability in rat (Sprague-Dawley) (male) (dose 10 mg/kg); format: ADME, organism-based; settings: in vivo; how it was run: as §1
[8] = Tested for bioavailability in male Beagle dogs dosed at 10 mg/kg orally; format: ADME, organism-based, Canis lupus familiaris; settings: dog, in vivo, po, read-out: Bioavailabiility; how it was run: as §1
[9] = Measured solubility; format: ADME, organism-based, Rattus norvegicus
[10] = Maximal plasma concentration in male Beagle dogs at 10 mg/kg oral dose; format: ADME, organism-based, Canis lupus familiaris; set-up: dose 10 mg/kg, route oral; settings: dog; how it was run: as §1
[11] = Tested for Tmax in male Beagle dogs dosed at 10 mg/kg orally; format: ADME, organism-based, Canis lupus familiaris; set-up: dose 10 mg/kg, route oral; settings: dog, in vivo, po; how it was run: as §1
[12] = Tested for half life in male Beagle dogs dosed at 10 mg/kg orally; format: ADME, organism-based, Canis lupus familiaris; set-up: dose 10 mg/kg, route oral; settings: dog, in vivo, po; how it was run: as §1

SMILES	IC50 (Endothelin-1 receptor) [nM]	pKb (Rattus norvegicus)	other results
Cc1ccccc1C(Oc1cc(OCc2ccc3c(c2)OCCO3)ccc1C#N)C(=O)O (centres undefined)	1500		
Cc1ccccc1C(Oc1cc(OCc2ccc3c(c2)OCO3)ccc1C#N)C(=O)O (centres undefined) [listing 1 of 2 here]	12	7.9	
Cc1ccccc1C(Oc1cc(OCc2c(C)cccc2C)ccc1C#N)C(=O)O (centres undefined)	857		
N#Cc1ccc(OCc2ccsc2)cc1OC(C(=O)O)c1ccccc1C(F)(F)F (centres undefined)	53		
Cc1ccccc1C(Oc1cc(OCc2ccc3ncoc3c2)ccc1C#N)C(=O)O (centres undefined)	6	7.8	Activity [1]: 3.1 µM/kg; Activity [2]: 63 µM/kg; Activity [3]: inactive
Cc1ccccc1C(Oc1cc(OCc2ccc3ocnc3c2)ccc1C#N)C(=O)O (centres undefined)	75		
Cc1ccccc1C(Oc1cc(OCc2ccncc2)ccc1C#N)C(=O)[O-].[Na+] (centres undefined)	5		Tmax [4]: 2 h; Cmax [5]: 290 ng/mL; half-life [6]: 0.2 h; bioavailability [7]: 9%
Cc1ccccc1C(Oc1cc(OCc2ccc3c(c2)OCO3)ccc1C#N)C(=O)O (centres undefined) [listing 2 of 2 here]			Activity [2]: 23 µM/kg and 45 µM/kg; Activity [3]: 26 µM/kg and 34 µM/kg
Cc1ccccc1C(Oc1cc(OCc2cncs2)ccc1C#N)C(=O)O (centres undefined)	30		
COc1ccccc1C(Oc1cc(OCc2ccsc2)ccc1C#N)C(=O)O (centres undefined)	529		
N#Cc1ccc(OCc2ccsc2)cc1OC(C(=O)O)c1ccccc1Br (centres undefined)	51		
N#Cc1ccc(OCc2ccc3c(c2)OCO3)cc1OC(C(=O)O)c1ccccc1 (centres undefined)	41	7.4	Activity [2]: 7.6 µM/kg
Cc1ccccc1C(Oc1cc(OCc2ccccn2)ccc1C#N)C(=O)O (centres undefined)	> 3000		
Cc1ccccc1C(Oc1cc(OCc2ccncc2)ccc1C#N)C(=O)O (centres undefined)	9	7.6	
N#Cc1ccc(OCc2ccncc2)cc1OC(C(=O)O)c1ccccc1Cl (centres undefined)	6	7.7	Activity [1]: 1.7 µM/kg; Activity [2]: 46.8 µM/kg; Activity [3]: 2.7 µM/kg
Cc1ccccc1C(Oc1cc(OCc2ccoc2)ccc1C#N)C(=O)O (centres undefined)	68		
COc1cc(COc2ccc(C#N)c(OC(C(=O)O)c3ccccc3C)c2)cc(OC)c1OC (centres undefined)	> 3000		
N#Cc1ccc(OCc2ccc3ncoc3c2)cc1OC(C(=O)O)c1ccccc1Cl (centres undefined)	9	7.5	

SMILES	IC50 (Endothelin-1 receptor) [nM]	pKb (Rattus norvegicus)	other results
Cc1ccccc1[C@H](Oc1cc(OCc2ccncc2)ccc1C#N)C(=O)O	5	8.3	
Cc1ccccc1C(Oc1cc(OCc2ccc3c(c2)OCO3)ccc1C#N)C(=O)[O-].[Na+] (centres undefined)	7	8.1	bioavailability [8]: 89%; solubility [9]: > 20000 µg/mL; Tmax [4]: 1 h; Cmax [5]: 5900 ng/mL; half-life [6]: 2.8 h; Cmax [10]: 30100 ng/mL; bioavailability [7]: 84%; Tmax [11]: 0.5 h; half-life [12]: 7.4 h
Cc1ccccc1C(Oc1cc(OCc2ccsn2)ccc1C#N)C(=O)O (centres undefined)	220		
Cc1ccccc1C(Oc1cc(OCc2ccsc2)ccc1C#N)C(=O)O (centres undefined)	20	7.9	
N#Cc1ccc(OCc2ccncc2)cc1OC(C(=O)O)c1ccsc1 (centres undefined)	630		
Cc1ccccc1[C@H](Oc1cc(OCc2ccc3c(c2)OCO3)ccc1C#N)C(=O)O	6		
N#Cc1ccc(OCc2ccnnc2)cc1OC(C(=O)O)c1ccccc1Cl (centres undefined)	44		
Cc1ccccc1C(Oc1cc(OCc2ccnc(F)c2)ccc1C#N)C(=O)O (centres undefined)	23		
Cc1ccccc1C(Oc1cc(OCc2cccnc2)ccc1C#N)C(=O)O (centres undefined)	30		
N#Cc1ccc(OCc2ccsc2)cc1OC(C(=O)O)c1ccoc1 (centres undefined)	2850		
Cc1ccccc1C(Oc1cc(OCc2ccccc2)ccc1C#N)C(=O)O (centres undefined)	49		
N#Cc1ccc(OCc2ccsc2)cc1OC(C(=O)O)c1ccccc1F (centres undefined)	22		
N#Cc1ccc(OCc2ccc3c(c2)OCO3)cc1OC(C(=O)O)c1ccccc1C(F)(F)F (centres undefined)	16	7.4	Activity [2]: 9 µM/kg
N#Cc1ccc(OCc2ccsc2)cc1OC(C(=O)O)c1ccc(Cl)cc1 (centres undefined)	504		
N#Cc1ccc(OCc2ccc3c(c2)OCO3)cc1OC(C(=O)O)c1ccccc1Cl (centres undefined)	14	8	solubility [9]: 1680 µg/mL (≈ 3.84 mM); Activity [1]: 10 µM/kg; Tmax [4]: 1 h; Cmax [5]: 22000 ng/mL; half-life [6]: 6.3 h; bioavailability [7]: 76%; Activity [2]: 13.8 µM/kg; Activity [3]: 19 µM/kg
N#Cc1ccc(OCc2ccsc2)cc1OC(C(=O)O)c1cccc(Cl)c1 (centres undefined)	98		
N#Cc1ccc(OCc2ccsc2)cc1OC(C(=O)O)c1ccccc1 (centres undefined)	70	7.24	
N#Cc1ccc(OCc2ccsc2)cc1OC(C(=O)O)c1ccccc1Cl (centres undefined)	17	7.76	solubility [9]: 1190 µg/mL (≈ 2.98 mM); Tmax [4]: 0.5 h; Cmax [5]: 62000 ng/mL; half-life [6]: 5 h; bioavailability [7]: 129%
